Laboratory results: ChEMBL document CHEMBL2321737, “Selective inhibition of glycosyltransferases by bivalent imidazolium salts” (Bioorg Med Chem, 2013)
“And” between values parts separate entries of the source, which are not always exact repeats. Identical values can stand only once. The source made the active and inactive calls. The rule behind the calls is not given here.

Assays:
[1] = target: T1, Beta-1,4-galactosyltransferase 1 (Homo sapiens) (UniProt P15291); assay: Inhibition of human recombinant soluble His-tagged beta4-GalT1 expressed in Escherichia coli BL21 using GlcNAcbeta-Bn as substrate at 0.5 mM after 1 hr relative to control
T1 sequence (whole entry): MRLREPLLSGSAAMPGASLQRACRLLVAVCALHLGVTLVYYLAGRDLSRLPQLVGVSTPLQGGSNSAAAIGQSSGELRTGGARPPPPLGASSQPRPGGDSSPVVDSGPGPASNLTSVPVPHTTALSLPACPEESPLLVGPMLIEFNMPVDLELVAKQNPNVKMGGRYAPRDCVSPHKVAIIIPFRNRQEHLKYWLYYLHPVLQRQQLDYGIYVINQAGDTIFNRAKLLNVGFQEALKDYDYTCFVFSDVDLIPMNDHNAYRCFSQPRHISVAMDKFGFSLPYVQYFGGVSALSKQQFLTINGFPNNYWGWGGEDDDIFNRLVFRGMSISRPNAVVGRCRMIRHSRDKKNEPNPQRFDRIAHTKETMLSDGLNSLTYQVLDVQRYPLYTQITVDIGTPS
Method in brief: (§1)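 Single point at 0.5 mM bis-imidazolium salt, 10% ethanol. Acceptor 0.5 mM GlcNAcβ-Bn, donor 0.5 mM UDP-Gal. […] Enzyme: 0.34 µg His-tagged human β4-GalT1 from BL21, or bovine milk β4-GalT1. Mean ± SD of replicates.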

[2] = target: T2, Beta-1,3-galactosyltransferase 5 (Homo sapiens) (UniProt Q9Y2C3); assay: Inhibition of human recombinant soluble His-tagged beta3-GalT5 expressed in insect cells using GlcNAcbeta-Bn as substrate at 0.5 mM after 1 hr relative to control
T2 sequence (whole entry): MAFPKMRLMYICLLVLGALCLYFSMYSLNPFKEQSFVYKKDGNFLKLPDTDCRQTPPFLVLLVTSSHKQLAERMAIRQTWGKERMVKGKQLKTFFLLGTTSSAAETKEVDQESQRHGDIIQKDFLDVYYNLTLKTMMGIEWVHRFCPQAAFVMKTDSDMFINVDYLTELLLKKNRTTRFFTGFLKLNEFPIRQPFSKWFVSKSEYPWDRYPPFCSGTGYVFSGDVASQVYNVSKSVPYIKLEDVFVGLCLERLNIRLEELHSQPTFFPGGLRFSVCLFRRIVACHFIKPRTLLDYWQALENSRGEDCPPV
Method in brief: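 Soluble His-tagged human β3-GalT5 expressed in insect cells and purified, 0.37 µg. Acceptor 0.5 mM GlcNAcβ-Bn, donor 0.5 mM UDP-Gal, inhibitor 0.5 mM bis-imidazolium salt in 10% ethanol. 1 h at 37 °C. Product isolated on AG1-X8 resin and counted by scintillation. % inhibition versus no-inhibitor control; blanks lacked acceptor. Mean ± SD of replicates.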

[3] = target: Beta-1,3-galactosyltransferase 5 (Homo sapiens) (UniProt Q9Y2C3); assay: Inhibition of human recombinant soluble His-tagged beta3-GalT5 expressed in insect cells using GlcNAcbeta-Bn as substrate after 1 hr
Bos taurus = organism: Bos taurus; assay: Inhibition of bovine polypeptide GalNAcT1 using AQPTPPP as substrate at 0.5 mM after 1 hr relative to control
[4] = target: T3, Alpha-1,6-mannosyl-glycoprotein 2-beta-N-acetylglucosaminyltransferase (Homo sapiens) (UniProt Q10469); assay: Inhibition of human GNT2 […] using GnMan3-octyl as substrate at 0.5 mM after 1 hr in presence of phosphatidylcholine
T3 sequence (whole entry): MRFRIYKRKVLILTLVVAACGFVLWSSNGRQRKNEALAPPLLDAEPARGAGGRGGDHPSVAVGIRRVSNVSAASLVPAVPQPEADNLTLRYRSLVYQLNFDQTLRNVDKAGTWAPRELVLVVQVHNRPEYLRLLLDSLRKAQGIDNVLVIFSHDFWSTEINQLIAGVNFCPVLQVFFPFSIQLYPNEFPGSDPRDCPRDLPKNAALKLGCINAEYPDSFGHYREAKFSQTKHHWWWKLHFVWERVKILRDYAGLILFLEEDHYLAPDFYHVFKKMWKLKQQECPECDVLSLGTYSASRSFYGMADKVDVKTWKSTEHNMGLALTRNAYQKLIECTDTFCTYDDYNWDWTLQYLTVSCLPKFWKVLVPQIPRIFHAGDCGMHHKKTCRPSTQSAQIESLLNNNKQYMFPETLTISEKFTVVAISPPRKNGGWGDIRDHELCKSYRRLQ

Homo sapiens [5] = organism: Homo sapiens; assay: Inhibition of human C2GnT2 using GlcNAcbeta3GalNAcalpha-pnp as substrate at 0.5 mM after 1 hr in presence of phosphatidylcholine
Homo sapiens [6] = organism: Homo sapiens; assay: Inhibition of human C2GnT2 using Galbeta3GalNAcalpha-Bn as substrate at 0.5 mM after 1 hr in presence of phosphatidylcholine
[7] = target: T4, Acetylgalactosaminyl-O-glycosyl-glycoprotein beta-1,3-N-acetylglucosaminyltransferase (Homo sapiens) (UniProt Q6ZMB0); assay: Inhibition of human B3GnT6 using GalNAcalpha-Bn as substrate at 0.5 mM after 1 hr in presence of phosphatidylcholine
T4 sequence (whole entry): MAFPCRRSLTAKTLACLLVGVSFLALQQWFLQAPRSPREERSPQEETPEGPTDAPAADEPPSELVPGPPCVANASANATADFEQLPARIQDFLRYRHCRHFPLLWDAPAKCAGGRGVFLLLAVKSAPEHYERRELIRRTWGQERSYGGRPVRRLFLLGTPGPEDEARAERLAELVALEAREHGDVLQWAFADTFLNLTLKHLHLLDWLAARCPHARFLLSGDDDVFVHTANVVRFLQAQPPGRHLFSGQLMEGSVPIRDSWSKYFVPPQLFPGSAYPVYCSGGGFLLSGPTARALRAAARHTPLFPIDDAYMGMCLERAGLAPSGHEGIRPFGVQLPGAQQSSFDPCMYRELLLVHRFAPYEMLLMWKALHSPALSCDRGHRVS

[8] = target: T5, Beta-1,3-galactosyl-O-glycosyl-glycoprotein beta-1,6-N-acetylglucosaminyltransferase (Homo sapiens) (UniProt Q02742); assay: Inhibition of human C2GnT1 using Galbeta3GalNAcalpha-Bn as substrate at 0.5 mM after 1 hr in presence of phosphatidylcholine
T5 sequence (whole entry): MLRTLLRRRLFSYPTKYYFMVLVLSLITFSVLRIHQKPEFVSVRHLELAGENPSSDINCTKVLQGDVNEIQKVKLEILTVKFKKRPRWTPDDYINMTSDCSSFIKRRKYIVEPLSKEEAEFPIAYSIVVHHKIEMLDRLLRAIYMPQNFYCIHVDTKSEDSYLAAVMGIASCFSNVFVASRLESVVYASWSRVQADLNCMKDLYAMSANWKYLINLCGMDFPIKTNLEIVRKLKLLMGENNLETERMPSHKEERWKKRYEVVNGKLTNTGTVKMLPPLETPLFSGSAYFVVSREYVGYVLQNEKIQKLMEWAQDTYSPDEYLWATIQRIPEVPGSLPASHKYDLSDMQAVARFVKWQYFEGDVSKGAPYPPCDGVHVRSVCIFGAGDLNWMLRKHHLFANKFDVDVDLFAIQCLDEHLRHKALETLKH

[9] = target: T6, Beta-1,4-galactosyltransferase 1 (Bos taurus) (UniProt P08037); assay: Inhibition of bovine milk beta4-GalT1 using GlcNAcbeta-Bn as substrate at 0.5 mM after 1 hr relative to control; method in brief: as §1
T6 sequence (whole entry): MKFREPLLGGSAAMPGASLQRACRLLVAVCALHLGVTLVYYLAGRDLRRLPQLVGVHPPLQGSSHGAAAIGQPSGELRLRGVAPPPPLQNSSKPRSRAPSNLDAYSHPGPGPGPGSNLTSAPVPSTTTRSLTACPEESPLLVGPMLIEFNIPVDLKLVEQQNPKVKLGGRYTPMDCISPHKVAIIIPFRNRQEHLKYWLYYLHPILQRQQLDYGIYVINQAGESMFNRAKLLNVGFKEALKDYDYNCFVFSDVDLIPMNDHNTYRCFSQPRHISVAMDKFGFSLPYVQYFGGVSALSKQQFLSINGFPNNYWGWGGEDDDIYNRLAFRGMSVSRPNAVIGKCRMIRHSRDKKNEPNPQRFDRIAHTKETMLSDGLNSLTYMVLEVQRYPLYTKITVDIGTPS

[10] = Inhibition of human GNT1 using Man3-octyl as substrate at 0.5 mM after 1 hr in presence of phosphatidylcholine
[11] = target: Glycoprotein-N-acetylgalactosamine 3-beta-galactosyltransferase 1 (Homo sapiens) (UniProt Q9NS00); assay: Inhibition of human C1GalT Gal-transferase using GalNAcalpha-Bn as substrate at 0.5 mM after 1 hr in presence of phosphatidylcholine
[12] = target: Beta-1,3-galactosyltransferase 5 (Homo sapiens) (UniProt Q9Y2C3); assay: Inhibition of human recombinant soluble His-tagged beta3-GalT5 expressed in insect cells using GlcNAcbeta-Bn as substrate at 0.5 mM after 1 hr in presence of triton X-100
[13] = target: Beta-1,3-galactosyltransferase 5 (Homo sapiens) (UniProt Q9Y2C3); assay: Inhibition of human recombinant soluble His-tagged beta3-GalT5 expressed in insect cells using GlcNAcbeta-Bn as substrate at 0.5 mM after 1 hr in presence of phosphatidylcholine
[14] = target: T7, Beta-1,4-galactosyltransferase 1 (Bos taurus, UniProt P08037); assay: Inhibition of bovine milk beta4-GalT1 using GlcNAcbeta-Bn as substrate after 1 hr relative to control
T7 sequence (P08037 whole entry): T6 sequence (whole entry)
Method in brief: (§2)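 Dose-response series of bis-imidazolium salt in 10% ethanol, 0.5 mM GlcNAcβ-Bn acceptor, 0.5 mM UDP-Gal donor. 1 h at 37 °C. Product isolated on AG1-X8 anion-exchange resin (chloride form) with water elution, then scintillation counting. Controls lacked acceptor or inhibitor. IC50 fitted from inhibition curves. Enzyme source: bovine milk β4-GalT1 or bacterially expressed, purified human β4-GalT1.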

[15] = target: T8, Beta-1,4-galactosyltransferase 1 (Homo sapiens, UniProt P15291); assay: Inhibition of human recombinant soluble His-tagged beta4-GalT1 expressed in Escherichia coli BL21 using GlcNAcbeta-Bn as substrate after 1 hr relative to control; method in brief: as §2
T8 sequence (P15291 whole entry): T1 sequence (whole entry)

Glycoprotein-N-acetylgalactosamine 3-beta-galactosyltransferase 1 (Homo sapiens), sequence (Q9NS00 whole entry): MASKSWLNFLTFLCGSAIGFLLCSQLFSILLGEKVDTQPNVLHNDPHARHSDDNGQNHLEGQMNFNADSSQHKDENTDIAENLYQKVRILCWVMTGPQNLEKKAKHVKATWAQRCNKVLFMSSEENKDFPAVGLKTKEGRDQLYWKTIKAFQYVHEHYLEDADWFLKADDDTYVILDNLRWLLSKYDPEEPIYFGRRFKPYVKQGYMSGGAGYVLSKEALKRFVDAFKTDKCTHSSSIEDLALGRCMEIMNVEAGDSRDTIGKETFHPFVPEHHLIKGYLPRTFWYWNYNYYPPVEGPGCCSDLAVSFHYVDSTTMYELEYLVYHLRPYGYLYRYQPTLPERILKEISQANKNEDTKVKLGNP

Compound	inhibition [1]	inhibition [2]	further results
C[n+]1ccn(CCCCCCCCCCCCCCCCCCCCn2cc[n+](C)c2)c1 [listing 1 of 3 here]			IC50 [3]: 420 µM
C[n+]1ccn(CCCCCCn2cc[n+](C)c2)c1	< 1%	< 1%	
c1cn(CCCCCCn2ccnc2)cn1	< 1%	< 1%	
c1cn(CCCCCCCCCCCCCCCCCCn2ccnc2)cn1	< 1%	< 1%	
c1cn(CCCCCCCCCCCCn2ccnc2)cn1	< 1%	< 1%	
C[n+]1ccn(CCCCCCCCCCCCCCCCCCCCn2cc[n+](C)c2)c1 [listing 3 of 3 here]			IC50 [14]: 730 µM; IC50 [15]: 1960 µM; IC50 [3]: 440 µM
c1cn(CCCCCCCCCCCCCn2ccnc2)cn1	< 1%	< 1%	
c1cn(CCCCCCCCCCCCCCCCCCCCn2ccnc2)cn1	< 1%	< 1%	
c1cn(CCCCn2ccnc2)cn1	< 1%	< 1%	
c1cn(CCCCCCCCn2ccnc2)cn1	< 1%	< 1%	
C[n+]1ccn(CCCCn2cc[n+](C)c2)c1	< 1%	< 1%	
c1cn(CCCCCCCCCCCCCCCCn2ccnc2)cn1	< 1%	< 1%	
c1cn(CCCCCCCCCCCn2ccnc2)cn1	< 1%	< 1%	
c1cn(CCCCCCCCCCCCCCCn2ccnc2)cn1	< 1%	< 1%	
c1cn(CCCCCCCCCCn2ccnc2)cn1	< 1%	< 1%	
c1cn(CCCCCCCCCCCCCCn2ccnc2)cn1	< 1%	< 1%	

Further lines, with some results ahead:

inhibition [1]	inhibition [2]	Compound	further results
< 1%	< 1%	C[n+]1ccn(CCCCCCCCCCCCCCCCn2cc[n+](C)c2)c1	
< 1%	< 1%	C[n+]1ccn(CCCCCCCCn2cc[n+](C)c2)c1	
< 1%	< 1%	C[n+]1ccn(CCCCCCCCCCCCCn2cc[n+](C)c2)c1	
< 1%	< 1%	C[n+]1ccn(CCCCCCCCCCCCn2cc[n+](C)c2)c1	
< 1%	< 1%	C[n+]1ccn(CCCCCCCCCCCCCCn2cc[n+](C)c2)c1	
40.7% and 54%	79.2% and 84%	C[n+]1ccn(CCCCCCCCCCCCCCCCCCCCn2cc[n+](C)c2)c1 [listing 2 of 3 here]	inhibition (Bos taurus): 96.8% and 91%; inhibition [4]: < 1%; inhibition (Homo sapiens [5]): < 1%; inhibition (Homo sapiens [6]): < 1%; inhibition [7]: 80% and 94.4%; inhibition [8]: 100%; inhibition [9]: 40.7% and 54%; inhibition [10]: < 1%; inhibition [11]: < 1%; inhibition [12]: inactive; inhibition [13]: inactive
< 1%	< 5%	C[n+]1ccn(CCCCCCCCCCCCCCCCCCn2cc[n+](C)c2)c1	
78%	95%	C[n+]1ccn(CCCCCCCCCCCCCCCCCCCCCCn2cc[n+](C)c2)c1	inhibition (Bos taurus): 100%; inhibition [4]: < 1%; inhibition (Homo sapiens [5]): < 1%; inhibition (Homo sapiens [6]): < 1%; inhibition [7]: 78%; inhibition [8]: 100%; inhibition [9]: 78%; inhibition [11]: < 1%; IC50 [3]: 400 µM
< 1%	< 1%	C[n+]1ccn(CCCCCCCCCCCn2cc[n+](C)c2)c1	
< 1%	< 1%	C[n+]1ccn(CCCCCCCCCCn2cc[n+](C)c2)c1	
< 1%	< 1%	C[n+]1ccn(CCCCCCCCCCCCCCCn2cc[n+](C)c2)c1	
